# Rad51 HR inh = blocks human Rad51 in homologous recombination | Q06609 | hRad51 DNA strand exchange, fluorescence dequenching | inhibition, % at 10 µM | 200,000 compounds, 0.085% hits;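 active = inhibition above 40% at the single screening dose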;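 also: 0% = DMSO control wells and 100% = blanks with heterologous ssDNA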
#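 material = hRad51 filaments on single-stranded DNA | reagent = Donor/quencher-labelled 47-bp dsDNA substrate | compound = 10 µM final, single point | schedule = strand-exchange reaction 15 min at room temperature | measured by = fluorescein emission 520 nm, excitation 485 nm | read-out basis = % inhibition versus plate control and blank means | benchmarks = plate controls and plate blanks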
# S1P3 antagonist = antagonists of human S1P3 receptor; Q99500; 170,000 compounds, 0.27% hits; CHO S1P3 NFAT-BLA reporter, FRET fluorescence, antagonist mode; inhibition, % at 4.98 µM;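 active = inhibition above the plate cutoff, the mean inhibition of test wells on that plate plus 3 SD, cut at about 28% in these data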;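 also: cells challenged with S1P at its EC80 of 0.8 µM; blue over green emission ratio from cleaved BLA substrate after 4 h stimulation; 0% = S1P-stimulated wells and 100% = unstimulated DMSO-only wells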
# Target sequence (Q99500 whole entry, looked up): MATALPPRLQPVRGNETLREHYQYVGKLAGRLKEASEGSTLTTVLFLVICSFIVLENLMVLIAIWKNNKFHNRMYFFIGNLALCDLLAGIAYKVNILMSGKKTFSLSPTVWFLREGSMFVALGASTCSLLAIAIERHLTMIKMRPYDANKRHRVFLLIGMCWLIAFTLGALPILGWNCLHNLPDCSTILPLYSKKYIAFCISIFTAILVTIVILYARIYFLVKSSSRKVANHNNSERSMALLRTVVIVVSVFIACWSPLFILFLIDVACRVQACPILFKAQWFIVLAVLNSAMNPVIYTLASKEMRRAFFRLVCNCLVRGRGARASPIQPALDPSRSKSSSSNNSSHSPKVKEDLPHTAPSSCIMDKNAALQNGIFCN
# Biofilm kill mix = mixtures killing C. albicans biofilm | C. albicans biofilm persisters + clotrimazole, fluorescence viability; primary screen in compound mixtures of four per well | 120,000 compounds, 0.02% hits | inhibition, % at 7.6 µM;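 active = inhibition above 30.3% in the primary screen of four-compound pools, then above 30% when the compound was retested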;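 also: compounds exposed to preformed 24 h biofilms for 48 h; 0% = untreated biofilm control and 100% = clotrimazole plus chlorhexidine kill blank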
#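 Test system: C. albicans biofilms. Buffer or medium: RPMI/MOPS medium, pH 7.0. Timing: 48 h compound exposure at 37 °C. Technique: Alamar Blue fluorescence. Evaluation: percent inhibition of biofilm viability.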
# Starred values were filed as active, the others as inactive; i = inactive; . = no result shown. Shown are actives, neighbours in structure and some others; about 0.31% of the full set was active somewhere.
SMILES,Rad51 HR inh,S1P3 antagonist,Biofilm kill mix
CC1CCN(CCCn2c(=S)[nH]c3ccccc3c2=O)CC1,1.3,13.9,.
COc1ccc(S(=O)(=O)NC(CC(=O)NCCc2ccc(OC)c(OC)c2)c2ccco2)cc1 (stereo unspecified),-9.6,94.0*,.
O=C1OCC2OC(O)C(O)C(O)C2OC(=O)c2cc(O)c(O)c(O)c2-c2c(O)c(O)c3oc(=O)c4c(c(O)c(O)c5oc(=O)c2c3c54)-c2c1cc(O)c(O)c2O (stereo unspecified),68.0*,.,9.2
COc1cccc(/C=C/C(=O)Nc2ccc3c(c2)OCCO3)c1OC,1.0,-10.1,15.5
Cc1nn(C)cc1CN(C)C(=O)c1cc(-c2ccccc2)nc2ccc(Br)cc12,.,-4.2,1.8
CCOC(=O)CSc1nc(Cc2ccccc2)nc2ccccc12,-4.8,6.7,3.1
Cc1ccc(C(c2nnnn2C(C)(C)C)N(Cc2ccco2)Cc2cccs2)cc1 (stereo unspecified),-2.2,89.7*,.
CC(C)C(c1nnnn1Cc1ccccc1)N(Cc1ccco1)Cc1cccs1 (stereo unspecified),-2.3,49.0,.
COc1ccccc1Sc1nc(-c2ccccn2)ncc1OC,-10.7,9.4,16.1
CC[n+]1ccc(/C=C/c2ccc(N(C)C)cc2)c2ccccc21,22.1,6.1,35.0*
CCOC(=O)Cn1c(=O)c2c(nc(N3CCOCC3)n2C)n(C)c1=O,-3.4,.,.
COc1ccc(NC(=O)CC(NCc2ccccn2)C(=O)O)cc1 (stereo unspecified),-25.5,-10.7,8.8
Cc1nc(N(C)C)c2sc(=S)n(-c3ccccc3)c2n1,21.7,-17.3,13.6
CCOC(=O)c1ccc(N2CSC3=C(C#N)C(c4cccs4)CC(=O)N3C2)cc1 (stereo unspecified),1.5,95.8*,.
Cc1cc(NS(=O)(=O)c2ccc(NC(=S)Nc3ccc(Cl)cc3C)cc2)no1,-9.4,-5.6,17.6
Cc1ccc(C(=O)N(Cc2cccnc2)Cc2cc3cc(C)ccc3n3nnnc23)cc1,-10.2,-8.4,25.7
CCn1c(=O)c(C(=O)CN2CCOCC2)c(N)n(Cc2ccccc2)c1=O,-6.4,77.2*,.
COc1ccc(Cn2nnnc2C(C(C)C)N(Cc2ccco2)Cc2cccs2)cc1 (stereo unspecified),1.5,53.7*,.
Cc1cc(C(=O)CSc2cccc[n+]2[O-])c(C)n1-c1ccc(OC(F)F)cc1,-3.0,0.8,10.7
CN(C)/C=N/N(C)c1ncccc1[N+](=O)[O-],.,3.4,18.5
COc1ccc(C2=Nn3c(nnc3-c3ccccn3)SC2)cc1OC,0.2,.,.
COCCNC(=S)NNc1ccccc1[N+](=O)[O-],29.2,1.6,2.2
CC(C)OP(=O)(CCP(=O)(OC(C)C)OC(C)C)OC(C)C,23.4,2.0,9.8
C=CCN(C(=O)c1ccc(Cl)cc1)c1ccccc1C(=O)NCC(=O)O,12.0,0.2,28.9
CCOC(=O)Cn1c(=O)c2c(nc(N3CCCCC3)n2Cc2ccccc2)n(C)c1=O,43.9*,38.4,.
SMILES,Rad51 HR inh,S1P3 antagonist,Biofilm kill mix
O=C(COc1ccccc1)Nc1cccc2nsnc12,-1.8,18.0,.
CCN1/C(=C/C(C)=C/c2sc3ccccc3[n+]2CC)Sc2ccccc21,81.4*,12.8,17.4
Cn1c(=O)[nH]c(=O)c2c1nc(N1CCOCC1)n2CC(=O)c1ccccc1,25.1,1.4,-3.1
CCN(Cc1cc(=O)n2ccsc2n1)Cc1nc2ccccc2c(=O)[nH]1,-1.6,-8.7,14.2
Cn1cc(CN2CCCC(C(=O)c3nccn3C)C2)c(-c2cccc(Cl)c2)n1 (stereo unspecified),.,6.5,14.2
CCOC(=O)CC(NC(=O)c1ccc(C)cc1)c1ccc(OC)cc1 (stereo unspecified),4.5,-0.6,-0.1
CCOC(=O)C1CCN(CC(=O)Nc2c(C(=O)OC)n(C)c3cccc(C)c23)CC1,69.1*,-14.7,.
O=S(=O)(c1cccc(F)c1)N1CCc2sccc2C1c1ccc(OC(F)(F)F)cc1 (stereo unspecified),4.5,-2.8,14.7
O=C(c1cccnc1)C1CCCN(Cc2nc(Cc3ccccc3)no2)C1 (stereo unspecified),-15.6,-6.9,7.5
Cc1nc([N+](=O)[O-])cn1CC(O)c1ccc(F)cc1 (stereo unspecified),13.3,-4.5,10.2
O=C(NCCc1ccccc1)c1n[nH]c2ccccc12,.,1.7,0.8
Cc1ccc(OCc2nnc(SCC(N)=O)n2N)cc1,-5.9,-20.9,5.9
CSc1ccccc1NC(=O)C1CC(c2ccccc2O)=NO1 (stereo unspecified),8.2,82.2*,.
COc1ccc(NC(=O)CNS(=O)(=O)c2ccc(Cl)cc2)cc1,-10.0,.,20.0
O=C(Nc1ccccc1)n1ccc(-c2ccc(-n3ccnc3)cc2)n1,8.7,-12.9,4.8
Cc1cccc(NC(=S)N2CCN(c3ccc(F)cc3)CC2)c1,0.3,-7.0,6.5
COc1ccc(NC(=O)COC(=O)CCNS(=O)(=O)c2ccc(Cl)cc2)cc1,43.1*,4.3,4.4
CCCc1nnc(NC(=O)CCC(=O)N2CCN(S(=O)(=O)c3ccc(C)cc3)CC2)s1,.,-13.3,28.8
CCN1/C(=C\C(=S)Nc2ccccc2)Sc2ccccc21,-0.6,19.6,3.6
CC[n+]1ccccc1/C=C/c1ccc(N(C)C)cc1,8.9,7.7,4.8
CC(C)Nc1ccc(Nc2ccnc3cc4ccccc4cc23)cc1,46.2*,5.3,14.9
CCN(CC)C(=O)N1CCn2c(nc3ccccc32)C1,-5.1,.,5.3
COc1ccc(NC(C)c2cc(Cl)ccc2O)cc1 (stereo unspecified),-7.1,63.3*,.
CNC(=O)NC(=O)C(C)OC(=O)c1c2c(nc3ccccc13)/C(=C/c1cccs1)CC2 (stereo unspecified),-19.7,18.9,13.2
COc1ccc(S(=O)(=O)NC(CC(=O)NCCc2ccccc2)c2ccco2)cc1 (stereo unspecified),2.3,.,.
SMILES,Rad51 HR inh,S1P3 antagonist,Biofilm kill mix
Cc1sc(NC(=O)c2ccco2)c(CN2CCN(c3ccc(F)cc3)CC2)c1C,10.2,.,.
Fc1ccc(C2CCCN2Cc2nc(Cc3ccccc3)no2)cc1 (stereo unspecified),0.9,-3.3,18.8
O=C(O)c1ccccc1-c1csc(-c2ccccc2)n1,-17.8,5.2,16.5
C/C(=N\NC(=O)C1COc2ccccc2O1)c1ccc(N2CCOCC2)cc1 (stereo unspecified),2.4,-7.7,-10.3
COCCn1c(COc2ccc(Cl)cc2)nnc1SCC(N)=O,-9.0,62.5*,.
COC(=O)c1ccc(-n2c(C)cc(C(=O)CSc3cccc[n+]3[O-])c2C)cc1,72.8*,-0.7,9.5
O=S(=O)(c1cccc2cccc(Cl)c12)N1CCCC1,0.3,1.5,9.9
Cn1c(Cn2c(=O)sc3ccccc32)nnc1SCC(=O)Nc1ccccc1F,-6.1,99.1*,.
COC(=O)c1c(N2C(=O)[C@H]3[C@@H](C2=O)[C@]2(C(=O)Nc4c2ccc(C)c4C)N2CCC[C@@H]32)sc(C)c1C,40.8*,2.1,18.4
O=C(CCSCCc1ccccn1)Nc1ccc(Cc2ccncc2)cc1,6.8,4.8,24.2
COC(=O)c1ccccc1NC(=O)C1CC(c2ccccc2O)=NO1 (stereo unspecified),9.8,-0.7,.
CCn1cc(C(=O)N2CCn3c(nc4ccccc43)C2)c(=O)c2ccc(C)nc21,4.2,68.3*,.
COc1ccc(C2=Nn3c(nnc3-c3ccccc3OC)SC2)cc1OC,-0.5,54.2*,.
Cc1ccccc1OCC(O)Cn1c(=N)n(Cc2ccccc2)c2ccccc21 (stereo unspecified),0.8,5.4,30.4*
